Consider 6 compounds from ChEMBL document CHEMBL1136016, “Synthesis, biological activity, and molecular modeling investigation of new pyrazolo[4,3-e]-1,2,4-triazolo[1,5-c]pyrimidine derivatives as human A(3) adenosine receptor antagonists” (J Med Chem, 2002).

One may read the Ki as a measure of affinity in units of concentration, obtained from inhibition or displacement. By IC50 is commonly meant the midpoint of a concentration-inhibition curve. Read a high IC50 as weaker potency in that assay.

The target in test [1] is T1, Adenosine receptor A2b (Homo sapiens, UniProt P29275).
T1 sequence (P29275 whole entry): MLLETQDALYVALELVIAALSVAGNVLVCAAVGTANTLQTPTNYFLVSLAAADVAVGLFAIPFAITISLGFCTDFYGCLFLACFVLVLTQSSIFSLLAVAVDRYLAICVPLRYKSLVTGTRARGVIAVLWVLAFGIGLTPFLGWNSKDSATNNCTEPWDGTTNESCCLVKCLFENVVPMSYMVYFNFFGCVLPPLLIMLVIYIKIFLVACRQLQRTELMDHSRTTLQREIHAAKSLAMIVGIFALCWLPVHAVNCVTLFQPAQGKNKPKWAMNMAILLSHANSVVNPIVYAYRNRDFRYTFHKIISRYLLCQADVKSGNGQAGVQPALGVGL
As to the kind of experiment: Displacement of [3H]DPCPX from human Adenosine A2B receptor expressed in HEK293 cells; range 115-161. The format is cell-based. An outline of the steps: (§1)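 HEK-293 membranes expressing the human receptor were incubated 60 min at 25 °C. Six to eight test concentrations were used. Nonspecific binding was set with NECA. n = 3-6.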
In general terms: Loss of bound radioactivity is the signal in a displacement assay; it reports binding, not function.

For test [2], the target named is T2, Adenosine receptor A1 (Homo sapiens, UniProt P30542).
T2 sequence (P30542 whole entry): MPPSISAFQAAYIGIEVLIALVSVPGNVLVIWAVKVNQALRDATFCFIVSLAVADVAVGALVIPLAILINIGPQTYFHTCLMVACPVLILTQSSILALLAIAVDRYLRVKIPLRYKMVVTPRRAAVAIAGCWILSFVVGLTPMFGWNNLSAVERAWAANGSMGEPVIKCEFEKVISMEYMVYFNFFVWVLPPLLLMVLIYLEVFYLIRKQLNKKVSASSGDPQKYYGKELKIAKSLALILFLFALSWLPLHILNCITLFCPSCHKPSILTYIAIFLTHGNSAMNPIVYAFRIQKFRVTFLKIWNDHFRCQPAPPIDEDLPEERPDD
The test can be described thus: Displacement of [3H]DPCPX from human Adenosine A1 receptor expressed in CHO cells; range 330-478. The format is cell-based. In short, it runs like this: (§2)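 Human recombinant A1 receptor in CHO cell membranes, resuspended in 50 mM Tris HCl pH 7.4. Displacement run 120 min at 25 °C with 1 nM [3H]DPCPX, 50 µg protein per assay, and at least six to eight test concentrations. Nonspecific binding defined with CHA. Bound and free separated on glass-fiber filters; filter radioactivity counted. n = 3-6.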

The target of test [3] is T3, Adenosine receptor A2a (Homo sapiens, UniProt P29274). The test can be described thus: Displacement of [3H]SCH-58261 from human Adenosine A2A receptor expressed in HEK293 cells; range 24-48. The format is cell-based.
The target of test [4] is Adenosine receptors; A2b & A3 (Homo sapiens) (UniProt P29275+P0DMS8). The test can be described thus: Selectivity ratio (h2B/hA3). The format is protein assay.
The target of test [5] is Adenosine receptors; A1 & A3 (Homo sapiens) (UniProt P30542+P0DMS8). As to the kind of experiment: Selectivity ratio (hA1/hA3). The class given is protein assay.
The target in test [6] is T4, Adenosine receptor A3 (Homo sapiens, UniProt P0DMS8).
T4 sequence (P0DMS8 whole entry): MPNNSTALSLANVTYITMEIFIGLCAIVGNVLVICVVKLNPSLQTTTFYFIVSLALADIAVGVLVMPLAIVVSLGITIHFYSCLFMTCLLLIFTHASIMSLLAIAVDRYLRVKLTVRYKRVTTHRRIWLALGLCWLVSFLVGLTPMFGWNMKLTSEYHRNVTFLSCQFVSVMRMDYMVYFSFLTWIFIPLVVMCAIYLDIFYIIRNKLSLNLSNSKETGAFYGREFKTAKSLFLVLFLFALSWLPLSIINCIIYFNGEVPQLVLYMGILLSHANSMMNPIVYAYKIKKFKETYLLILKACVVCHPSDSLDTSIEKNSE
As to the kind of experiment: biochemical.

The target of test [7] is T1, Adenosine receptor A2b. The test can be described thus: Displacement of [3H]DPCPX from human Adenosine A2B receptor expressed in HEK293 cells; range 65-94. The class given is cell-based. An outline of the steps:
(§3)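 Competition binding on membranes of HEK-293 cells carrying recombinant human A2B receptor. Incubation 60 min at 25 °C in 50 mM Tris HCl pH 7.4 with 10 mM MgCl2, 1 mM EDTA, 0.1 mM benzamidine and 2 IU/mL adenosine deaminase. Radioligand 40 nM [3H]DPCPX, at least six to eight test concentrations. NECA defined nonspecific binding. Bound ligand separated on glass-fibre filters and counted; n = 3-6.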

The target of test [8] is T3, Adenosine receptor A2a. As to the kind of experiment: Displacement of [3H]SCH-58261 from human Adenosine A2A receptor expressed in HEK293 cells; range 83-120. The format is cell-based.
Test [9] has as its target T2, Adenosine receptor A1. The test can be described thus: Displacement of [3H]DPCPX from human Adenosine A1 receptor expressed in CHO cells; range 245-319. The format is cell-based.
For test [10], the target named is T4, Adenosine receptor A3. The test can be described thus: Displacement of [3H]MRE3008-F20 binding at human Adenosine A3 receptor expressed in HEK cells; range 0.76-0.98. The class given is cell-based, HEK293.
Test [11] has as its target T1, Adenosine receptor A2b. As to the kind of experiment: Displacement of [3H]DPCPX from human Adenosine A2B receptor expressed in HEK293 cells; range 178-310. The class given is cell-based. An outline of the steps: as §1
For test [12], the target named is T2, Adenosine receptor A1. As to the kind of experiment: Displacement of [3H]DPCPX from human Adenosine A1 receptor expressed in CHO cells; range 346-586. The class given is cell-based. In short, it runs like this: as §2
In test [13] the target is T3, Adenosine receptor A2a. The test can be described thus: Displacement of [3H]SCH-58261 from human Adenosine A2A receptor expressed in HEK293 cells; range 51-55. The class given is cell-based.
The target in test [14] is T4, Adenosine receptor A3. As to the kind of experiment: biochemical. The source holds these as a separate data set.
Test [15] concerns the target T4, Adenosine receptor A3. The test can be described thus: Displacement of [3H]MRE3008-F20 from human Adenosine A3 receptor expressed in HEK cells; range 0.10-0.18. The format is cell-based, HEK293.
Test [16] deals with T3, Adenosine receptor A2a. The test can be described thus: Displacement of [3H]SCH-58261 from human Adenosine A2A receptor expressed in HEK293 cells; range 40-96. The format is cell-based.
The target of test [17] is T1, Adenosine receptor A2b. The test can be described thus: Displacement of [3H]-DPCPX from human Adenosine A2B receptor expressed in HEK293 cells; range 206-282. The format is cell-based. An outline of the steps:
as §3

Test [18] deals with T4, Adenosine receptor A3. The test can be described thus: Inhibition of IB-MECA agonist-mediated cAMP production in CHO cell membranes expressing human Adenosine A3 receptor; range 5.5-10.9. The format is functional, cell-based. An outline of the steps: (§4)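 Human A3-CHO membranes (in 50 mM Tris HCl, 10 mM MgCl2, 1 mM EDTA, pH 7.4) were preincubated for 10 min at 37 °C with 5 µM GTP, 0.5 mM Ro 20-1724 and 2.0 IU/mL adenosine deaminase. IB-MECA (100 nM) or antagonist was then added with 1 mM ATP and forskolin for 10 min. The reaction was stopped by 2 min boiling. cAMP was measured by [3H]cAMP competitive protein binding using beef adrenal binding protein, 150 min at 4 °C.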
In general terms: Changes in cAMP serve as a functional read-out for many G protein-coupled receptors.

For test [19], the target named is T4, Adenosine receptor A3. As to the kind of experiment: Displacement of [3H]MRE3008-F20 from human Adenosine A3 receptor expressed in HEK cells; range 0.71-0.91. The format is cell-based, HEK293.
The target in test [20] is T3, Adenosine receptor A2a. The test can be described thus: Displacement of [3H]SCH-58261 from human Adenosine A2A receptor expressed in HEK293 cells; range 140-186. The format is cell-based.
The target of test [21] is T1, Adenosine receptor A2b. As to the kind of experiment: Displacement of [3H]DPCPX from human Adenosine A2B receptor expressed in HEK293 cells; range 213-296. The class given is cell-based. In short, it runs like this:
as §3

The target in test [22] is T2, Adenosine receptor A1. The test can be described thus: Displacement of [3H]DPCPX from human Adenosine A1 receptor expressed in CHO cells; range 406-616. The class given is cell-based.
Test [23] has as its target T2, Adenosine receptor A1. The test can be described thus: Displacement of [3H]DPCPX from human Adenosine A1 receptor expressed in CHO cells; range 324-475. The class given is cell-based.
For test [24], the target named is T1, Adenosine receptor A2b. As to the kind of experiment: Displacement of [3H]-DPCPX from human Adenosine A2B receptor expressed in HEK293 cells; range 91-148. The format is cell-based. An outline of the steps:
as §3

For test [25], the target named is T4, Adenosine receptor A3. The test can be described thus: Displacement of [3H]MRE3008-F20 from human Adenosine A3 receptor expressed in HEK cells; range 3.05-3.78. The class given is cell-based, HEK293.
Test [26] addresses T4, Adenosine receptor A3. As to the kind of experiment: Inhibition of IB-MECA agonist-mediated cAMP production in CHO cell membranes expressing human Adenosine A3 receptor; range 15-44. The format is functional, cell-based. An outline of the steps: as §4
Test [27] addresses T3, Adenosine receptor A2a. As to the kind of experiment: Displacement of [3H]SCH-58261 from human Adenosine A2A receptor expressed in HEK293 cells; range 114-179. The format is cell-based.

T3 sequence (P29274 whole entry): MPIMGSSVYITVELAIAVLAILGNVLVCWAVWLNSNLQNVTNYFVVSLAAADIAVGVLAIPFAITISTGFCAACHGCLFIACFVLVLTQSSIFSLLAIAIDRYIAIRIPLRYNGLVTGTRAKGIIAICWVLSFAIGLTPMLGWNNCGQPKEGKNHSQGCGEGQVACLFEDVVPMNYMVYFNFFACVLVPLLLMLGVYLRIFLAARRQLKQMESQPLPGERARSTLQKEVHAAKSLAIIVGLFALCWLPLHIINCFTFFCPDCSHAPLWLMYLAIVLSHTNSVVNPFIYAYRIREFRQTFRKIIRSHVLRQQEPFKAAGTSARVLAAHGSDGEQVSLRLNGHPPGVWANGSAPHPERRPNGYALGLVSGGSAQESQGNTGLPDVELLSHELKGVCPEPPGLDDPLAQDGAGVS

`CCCn1cc2c(nc(NC(=O)Nc3ccc(C(F)(F)F)cc3)n3nc(-c4ccco4)nc23)n1`: the inhibition constant Ki in [1] was found to be 0.136 µM; in test [2], 0.4 µM; in test [3] it was 0.034 µM; in test [6], 0.00051 µM. For the same compound, the Ratio worked out at 267 in [4] and 784 in test [5].
Consider `CCCCn1cc2c(nc(NC(=O)Nc3ccccc3Cl)n3nc(-c4ccco4)nc23)n1`, for which the Ki amounted to 0.078 µM in test [7], 0.1 µM in test [8], 0.28 µM in [9] and 0.00086 µM in test [10]. Besides, the Ratio in test [4] amounted to 91; in test [5], 326.
In the case of `CCn1cc2c(nc(NC(=O)Nc3ccc(C(F)(F)F)cc3)n3nc(-c4ccco4)nc23)n1`, the Ki was 0.235 µM in [11], 0.45 µM in [12], 0.053 µM in test [13] and 0.00097 µM in test [14]. Besides, the Ratio worked out at 242 in test [4] and 464 in [5].
With `CCCn1cc2c(nc(NC(=O)Nc3ccccc3)n3nc(-c4ccco4)nc23)n1`, the Ki came to 0.00015 µM in [15], 0.062 µM in test [16] and 0.241 µM in test [17]. The results for the Ratio in test [4] and in test [5] were 1610 and 1170, respectively.
`COc1cccc(NC(=O)Nc2nc3nn(C)cc3c3nc(-c4ccco4)nn23)c1` had an IC50 in test [18] of 0.0078 µM. Besides, the Ki in [19] turned out to be 0.0008 µM; in test [20], 0.16 µM; in test [21], 0.251 µM; in test [22] it was 0.5 µM. For the same compound, the results for the Ratio in [4] and in [5] were 313 and 625, respectively.
As for `Cn1cc2c(nc(NC(=O)Nc3ccc(Cl)c(Cl)c3)n3nc(-c4ccco4)nc23)n1`, the Ki in [23] turned out to be 0.392 µM; in test [24], 0.116 µM; in test [25] it was 0.0034 µM; in test [27], 0.143 µM. The compound further displayed a half-maximal inhibitory concentration (IC50) in test [26] of 0.026 µM. Also, the Ratio came to 34 in test [4] and 115 in test [5].
